Bioassay records (PubChem BioAssay)
Shown are actives, neighbours in structure and some others; about 1.9% of the full set was active somewhere.
TAG inh = reduces triacylglycerol accumulation in H9c2 cells | Nile Red lipid (TAG) fluorescence; cells loaded with 200 µM oleic acid | inhibition, % at 12.5 µM | 230,000 tested, 0.66% active | AID 651582;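 active = pattern-corrected inhibition of lipid staining of at least 50% with the nuclear-stain viability signal not falling by more than 50%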
FXN GAA850 act = activators of GAA850 frataxin (FXN) promoter; HEK293 lucGAA850 FXN promoter luciferase reporter, 24 h; percent of 10 µM SAHA response; activation, % at 6 µM; 360,000 tested, 0.56% active;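 active = activation above the average of all compounds screened plus 3 SD, cutoff fixed separately per campaign, cut at about 7.5% in these data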
ABHD5-PLIN5 inh = inhibitors of human ABHD5-perilipin-5 interaction | Q00G26+Q8WTS1 | Split G. princeps luciferase complementation, luminescence, 4 h | inhibition, % at 4 µM | 360,000 tested, 0.78% active | AID 602281;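 active = inhibition above the mean inhibition across every tested compound plus 3 SD, cut at about 22% in these data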
HIF activator = HIF pathway transcriptional activation | AID 1910 | U2OS HRE-luciferase reporter, luminescence; normalized: DMSO 0%, desferrioxamine 100% | activation, % at 7.5 µM (by protocol) | 300,000 tested, 0.32% active;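 active = mean activation of at least 10% of the iron chelator positive control signal, with at least half of replicates also reaching 10%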
Rad51 HR inh = Rad51 (human) homologous recombination inhibition; AID 1385; Q06609; inhibition, % at 10 µM; hRad51 DNA strand exchange, fluorescence dequenching; 200,000 tested, 0.085% active;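 active = inhibition above 40% at the single screening dose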
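Test system – preformed human Rad51 ssDNA filaments · Reagent – Donor/quencher-labelled 47-bp dsDNA substrate · Incubation – 37 °C 15-min filament assembly, 30-min compound preincubation, 15-min exchange · Signal – FRET fluorescence dequenching, excitation 485 nm, emission 520 nm · Read-out – percent inhibition from fluorescence, normalised to plate control and blank means · Benchmarks – plate control and blank wells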
Hsp70 act = transcriptional activators of Hsp70; HeLa Hsp70 promoter luciferase reporter, luminescence; scaled: vehicle 0, proteasome-inhibitor control 100%; activation, % at 10 µM; 200,000 tested, 0.04% active;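 active = activation above the mean across all tested compounds plus 3 SD, cutoff set per campaign, cut at about 5.5% in these data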
Hsp70 act DR = dose-dependent Hsp70 transcriptional activation | shares compounds with Hsp70 act | HeLa hsp70.1pr-luc reporter, luciferase luminescence | calls only at 99 µM | 70 tested, 10% active;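 active = over 50% activation at some tested dose; inactive = under 50% activation at every tested dose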
GAA30 counter = GAA30 FXN promoter activation counter-screen; shares compounds with FXN GAA850 act; HEK293 lucGAA30 FXN promoter luciferase, 24 h; DMSO = 0%, 5 µM ipriflavone = 100%; activation, % at 6 µM; 1,900 tested, 66% active; AID 588350;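 active = mean activation above the mean of solvent-only control wells plus 3 SD, cut at about 22% in these data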;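 note: counterscreen of GAA850 promoter hits where activity marks nonselective or luminescence artifacts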
FXN GAA850 conf = GAA850 FXN promoter activation confirmation; shares compounds with FXN GAA850 act; HEK293 lucGAA850 FXN promoter luciferase reporter, 24 h; 100% = activation by SAHA; activation, % at 6 µM; 1,900 tested, 86% active;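 active = mean activation above a set limit taken from the primary screen, cut at about 8% in these data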
ABHD5 PLIN5 conf = confirmation of human ABHD5-PLIN5 interaction inhibitors; biochemical ABHD5-PLIN5 interaction, luminescence; shares compounds with ABHD5-PLIN5 inh; inhibition, % at 4 µM; 2,200 tested, 67% active; in the data active = inhibition above about 23%
HNF4 split-luc = counter-screen for ABHD5-PLIN5 inhibitors: HNF4 split-luciferase; shares compounds with ABHD5-PLIN5 inh; HNF4 dimerization, luminescence, biochemical; inhibition, % at 4 µM; 2,200 tested, 77% active; AID 651674;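 active = mean inhibition across replicate wells exceeding the computed hit threshold, cut at about 13% in these data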;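 note: light from luciferase halves that rejoin when HNF4 fusion proteins dimerize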
Target sequence (P41235 whole entry, looked up, the tested form may be a part): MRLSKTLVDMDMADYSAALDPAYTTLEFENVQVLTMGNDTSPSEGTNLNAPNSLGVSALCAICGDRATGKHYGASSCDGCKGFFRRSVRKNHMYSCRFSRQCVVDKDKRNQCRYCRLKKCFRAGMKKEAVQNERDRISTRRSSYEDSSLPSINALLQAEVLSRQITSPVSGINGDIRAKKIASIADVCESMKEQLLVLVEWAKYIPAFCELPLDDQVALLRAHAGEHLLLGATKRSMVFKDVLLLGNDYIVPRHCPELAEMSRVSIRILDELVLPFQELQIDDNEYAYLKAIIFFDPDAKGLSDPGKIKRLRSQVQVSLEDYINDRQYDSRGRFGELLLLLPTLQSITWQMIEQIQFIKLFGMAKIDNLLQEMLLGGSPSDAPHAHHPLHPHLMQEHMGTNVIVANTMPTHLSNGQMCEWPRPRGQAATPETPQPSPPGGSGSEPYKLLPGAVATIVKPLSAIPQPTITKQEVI
A number is an active result; – = inactive; · = no result shown; + = active, no number.

SMILES	TAG inh	FXN GAA850 act	ABHD5-PLIN5 inh	HIF activator	Rad51 HR inh	Hsp70 act	GAA30 counter	FXN GAA850 conf	others
N#Cc1ccccc1OCc1nnc(-c2ccccc2Br)o1	·	8.8	–	–	·	·	102	41
COc1ccc(S(=O)(=O)N2CCOCC2)cc1C(=O)N(C)CCOc1ccc(Cl)cc1	–	–	–	·	·	·	·	·
CCOC(=O)c1c(CSc2ccsc2)n(C)c2cc(Br)c(O)c(CN(C)C)c12	–	7.8	–	–	–	·	–	–
COc1ccc(C2=C(N)c3ccccc3C2=O)cc1	·	7.7	–	–	–	–	102	33
COc1ccc(/C=N\NC(=O)COc2ccccc2Cl)cc1Cn1nc(C)cc1C	–	–	–	–	–	–	·	·
C=CCSc1nnc(-c2cc3c(s2)-c2ccccc2CC3)o1	–	8.7	–	–	–	–	76	28
O=C1/C(=C/c2ccncc2)CCC/C1=C\c1ccncc1	–	–	99	–	–	210	·	·	Hsp70 act DR=+;ABHD5 PLIN5 conf=104;HNF4 split-luc=109
CCOc1ccc(OCc2cccc(C(=O)N3CCCCCC3)c2)cc1	–	7.8	–	–	–	–	105	35
COC(=O)Nc1ccc(S(=O)(=O)NCc2ccccn2)cc1	–	–	–	–	–	5.8	·	·	Hsp70 act DR=–
Cc1ccc(Cl)cc1NC(=O)C1CC1c1ccccc1 (stereo unspecified)	·	–	–	–	·	·	·	·
Cc1ccc(O)c(NC(=O)c2cc(-c3cccs3)on2)c1	·	9.9	–	–	·	·	87	47
Cc1c(C(=O)NCc2ccccc2)oc2ccc(S(=O)(=O)N3CCC4(CC3)OCCO4)cc12	–	–	–	–	–	–	·	·
CCCC(=O)N1CCN(c2ccc(NC(=O)c3ccc([N+](=O)[O-])o3)cc2Cl)CC1	–	7.9	–	–	·	35	–	24	Hsp70 act DR=–
Cn1nnnc1SCC(=O)Nc1ccccc1C(N)=O	–	–	–	–	–	–	·	·
O=C(O)c1ccc(N/N=C/C(Br)=C/c2ccccc2)cc1	–	10.0	–	–	–	·	81.8	35.9
C=CS(=O)(=O)c1ccc(Oc2ccc(S(=O)(=O)C=C)cc2)cc1	·	–	86	–	·	48	·	·	Hsp70 act DR=–;ABHD5 PLIN5 conf=100;HNF4 split-luc=102
Cc1ccc(S(=O)(=O)N2CCC(=O)N(CCOC(=O)Nc3cccc(Cl)c3)CC2)cc1	–	9.4	–	–	–	–	42	19
Cc1onc(-c2ccccc2)c1C(=O)NC1CCC(C)CC1 (stereo unspecified)	–	–	–	·	·	·	·	·
O=C(N/N=C/c1ccccc1)c1sccc1OCc1ccc(F)cc1	–	–	–	–	–	–	·	·
COc1ccc(NC(=O)/C(Cl)=C(/Cl)S(=O)Cc2ccccc2)cn1 (stereo unspecified)	96	–	95	–	–	22	·	·	Hsp70 act DR=–;ABHD5 PLIN5 conf=97;HNF4 split-luc=103
O=[N+]([O-])c1cccc(NC(=S)N2CCc3ccccc32)c1	–	–	–	·	·	·	·	·
O=C(NC(=S)Nc1cccnc1Cl)c1ccco1	–	7.8	–	–	–	–	64	20
COc1ccc(Nc2cnn(-c3nc4ccccc4s3)c(=O)c2Cl)cc1	·	20	–	–	–	–	31	39
CCN(Cc1ccccc1)S(=O)(=O)c1cn(C)cn1	·	–	–	–	·	·	·	·
CC(C)c1ccc2c(c1)C1(NN=C(c3ccccc3)S1)C(=O)N2 (stereo unspecified)	–	7.9	–	–	–	–	–	–
SMILES	TAG inh	FXN GAA850 act	ABHD5-PLIN5 inh	HIF activator	Rad51 HR inh	Hsp70 act	GAA30 counter	FXN GAA850 conf	others
O=C(N/N=C/c1cccc(F)c1)NC1CCCCC1	–	–	–	–	–	–	·	·
COc1ccc(-c2ccc(=O)n(Cc3cccc([N+](=O)[O-])c3)n2)cc1	–	–	–	–	–	–	·	·
O=C(N/N=C/C(Br)=C/c1ccccc1)C1CC1	–	8.2	–	–	–	–	80.8	31.5
Cc1cccc(C)c1OCc1cc(C(=O)N(Cc2c(C)nn(C)c2C)C2CC2)no1	·	–	–	–	·	·	·	·
COc1ccc(C(C(=O)NCC2CCCO2)N(C(=O)CNC(=O)c2ccco2)c2cc(C)ccc2C)cc1OC (stereo unspecified)	·	–	–	–	·	·	·	·
Fc1cccc(-n2cc(-c3ccccc3)c3c(=S)nc[nH]c32)c1	·	7.9	–	–	·	·	–	19
Cc1cc(C)c2c(c1)/C(=C/C(=O)c1ccc(Br)s1)C(=O)N2	·	–	–	–	–	–	·	·
O=C1NC(Cc2ccccc2)c2nc3ccccc3c(=O)n2-c2cc3ccccc3cc21 (stereo unspecified)	–	–	–	·	·	·	·	·
CC1(C)CC(=O)C=C(c2cccc3c2oc2ccccc23)C1	·	9.6	–	–	–	·	61	26
COc1ccccc1CC(=O)Nc1ccc(-c2noc(COc3ccc(Cl)c(C)c3)n2)cc1	·	–	–	–	–	–	·	·
CC1CN(S(=O)(=O)c2cc(C(=O)NCCCN3CCCC3=O)ccc2Cl)CC(C)O1 (stereo unspecified)	–	–	–	·	·	·	·	·
O=C(C1CC1)N1N=C(c2ccccc2)CC1(O)C(F)(F)C(F)(F)F (stereo unspecified)	·	–	–	–	·	·	·	·
COc1cccc2sc(NNC(=O)C3=COCCO3)nc12	–	8.2	–	–	·	–	86	33
Cc1c(Cl)cccc1Nc1nc(N)nc(CSC(=S)N2CCOCC2)n1	·	–	–	–	–	–	·	·
Cc1nc(Cl)c2c(n1)NC(=O)CO2	–	–	–	–	–	·	·	·
COc1ccccc1C(=O)Nc1nsc(-c2ccccc2)n1	–	9.3	–	–	–	·	104	31
CCCn1cnc2c(cnn2-c2ccc(F)cc2)c1=O	·	10.0	–	–	–	–	58.6	17.6
Cn1c(C(=O)Nc2ccc(Cl)cc2)cc2cc(Cl)ccc21	·	–	–	–	·	·	·	·
Cc1ccc(-c2cc(=O)c3cc(F)ccc3[nH]2)cc1	·	–	–	–	–	–	·	·
Cc1ccc(NC(=O)C(NC2CCCc3ccccc32)c2ccccc2)c([N+](=O)[O-])c1 (stereo unspecified)	·	9.6	–	–	–	–	–	17.1
Cc1cc(O)c(-c2cc(C(=O)Nc3cccnc3)[nH]n2)cc1C	–	–	–	–	–	·	·	·
COC(=O)c1noc(-c2ccc(OC)cc2)n1	–	–	–	–	–	–	·	·
